Results on two molecules are retold here after paper PMC3736091 (Molecular cancer therapeutics, 2013).

The target of series [1] is ATM (Homo sapiens, UniProt Q13315). The note with it: read-out: Enzyme IC50 ATM; purified enzyme; data previously reported; cited from earlier work.
Series [2] addresses ATR (Homo sapiens, UniProt Q13535). The conditions noted are these: read-out: Enzyme IC50 ATR; purified enzyme; data previously reported; cited from earlier work.
The subject of series [3] is human tumour cell lines. The note with it: cited from earlier work.
The test system of series [4] is PI3K. The conditions noted are these: read-out: Enzyme IC50 PI3K; purified enzyme; data previously reported; cited from earlier work.
Series [5] addresses ATM activity in SW620 cells (Homo sapiens, UniProt Q13315). Put plainly: Inhibition of cellular ATM activity, SW620. The series is classed as cell-based. The note with it: 10 μM.
Series [6] in a line: Plasma and tumour concentrations in SW620 tumour-bearing nude mice. The series is classed as in vivo. In short, it runs like this:
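Female CD-1 nude mice carried SW620 s.c. flank xenografts (1×10^7 cells) of ~650 mm³. Test compound was given at 50 mg/kg i.p. in equimolar phosphoric acid/saline, pH 4. The comparator ATM inhibitor was given at 10 mg/kg i.p. in phosphoric acid, 5% DMSO, 10% encapsin, pH 4. Dosing volume was 10 ml/kg. Plasma and tumour were sampled at 1 and 4 h and analysed by HPLC; the tumour detection limit was 0.5 μM.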

Series [7] concerns PI4K. The conditions noted are these: read-out: Enzyme IC50 PI4K; purified enzyme; data previously reported; cited from earlier work.

Chain of ATR (Q13535 whole entry): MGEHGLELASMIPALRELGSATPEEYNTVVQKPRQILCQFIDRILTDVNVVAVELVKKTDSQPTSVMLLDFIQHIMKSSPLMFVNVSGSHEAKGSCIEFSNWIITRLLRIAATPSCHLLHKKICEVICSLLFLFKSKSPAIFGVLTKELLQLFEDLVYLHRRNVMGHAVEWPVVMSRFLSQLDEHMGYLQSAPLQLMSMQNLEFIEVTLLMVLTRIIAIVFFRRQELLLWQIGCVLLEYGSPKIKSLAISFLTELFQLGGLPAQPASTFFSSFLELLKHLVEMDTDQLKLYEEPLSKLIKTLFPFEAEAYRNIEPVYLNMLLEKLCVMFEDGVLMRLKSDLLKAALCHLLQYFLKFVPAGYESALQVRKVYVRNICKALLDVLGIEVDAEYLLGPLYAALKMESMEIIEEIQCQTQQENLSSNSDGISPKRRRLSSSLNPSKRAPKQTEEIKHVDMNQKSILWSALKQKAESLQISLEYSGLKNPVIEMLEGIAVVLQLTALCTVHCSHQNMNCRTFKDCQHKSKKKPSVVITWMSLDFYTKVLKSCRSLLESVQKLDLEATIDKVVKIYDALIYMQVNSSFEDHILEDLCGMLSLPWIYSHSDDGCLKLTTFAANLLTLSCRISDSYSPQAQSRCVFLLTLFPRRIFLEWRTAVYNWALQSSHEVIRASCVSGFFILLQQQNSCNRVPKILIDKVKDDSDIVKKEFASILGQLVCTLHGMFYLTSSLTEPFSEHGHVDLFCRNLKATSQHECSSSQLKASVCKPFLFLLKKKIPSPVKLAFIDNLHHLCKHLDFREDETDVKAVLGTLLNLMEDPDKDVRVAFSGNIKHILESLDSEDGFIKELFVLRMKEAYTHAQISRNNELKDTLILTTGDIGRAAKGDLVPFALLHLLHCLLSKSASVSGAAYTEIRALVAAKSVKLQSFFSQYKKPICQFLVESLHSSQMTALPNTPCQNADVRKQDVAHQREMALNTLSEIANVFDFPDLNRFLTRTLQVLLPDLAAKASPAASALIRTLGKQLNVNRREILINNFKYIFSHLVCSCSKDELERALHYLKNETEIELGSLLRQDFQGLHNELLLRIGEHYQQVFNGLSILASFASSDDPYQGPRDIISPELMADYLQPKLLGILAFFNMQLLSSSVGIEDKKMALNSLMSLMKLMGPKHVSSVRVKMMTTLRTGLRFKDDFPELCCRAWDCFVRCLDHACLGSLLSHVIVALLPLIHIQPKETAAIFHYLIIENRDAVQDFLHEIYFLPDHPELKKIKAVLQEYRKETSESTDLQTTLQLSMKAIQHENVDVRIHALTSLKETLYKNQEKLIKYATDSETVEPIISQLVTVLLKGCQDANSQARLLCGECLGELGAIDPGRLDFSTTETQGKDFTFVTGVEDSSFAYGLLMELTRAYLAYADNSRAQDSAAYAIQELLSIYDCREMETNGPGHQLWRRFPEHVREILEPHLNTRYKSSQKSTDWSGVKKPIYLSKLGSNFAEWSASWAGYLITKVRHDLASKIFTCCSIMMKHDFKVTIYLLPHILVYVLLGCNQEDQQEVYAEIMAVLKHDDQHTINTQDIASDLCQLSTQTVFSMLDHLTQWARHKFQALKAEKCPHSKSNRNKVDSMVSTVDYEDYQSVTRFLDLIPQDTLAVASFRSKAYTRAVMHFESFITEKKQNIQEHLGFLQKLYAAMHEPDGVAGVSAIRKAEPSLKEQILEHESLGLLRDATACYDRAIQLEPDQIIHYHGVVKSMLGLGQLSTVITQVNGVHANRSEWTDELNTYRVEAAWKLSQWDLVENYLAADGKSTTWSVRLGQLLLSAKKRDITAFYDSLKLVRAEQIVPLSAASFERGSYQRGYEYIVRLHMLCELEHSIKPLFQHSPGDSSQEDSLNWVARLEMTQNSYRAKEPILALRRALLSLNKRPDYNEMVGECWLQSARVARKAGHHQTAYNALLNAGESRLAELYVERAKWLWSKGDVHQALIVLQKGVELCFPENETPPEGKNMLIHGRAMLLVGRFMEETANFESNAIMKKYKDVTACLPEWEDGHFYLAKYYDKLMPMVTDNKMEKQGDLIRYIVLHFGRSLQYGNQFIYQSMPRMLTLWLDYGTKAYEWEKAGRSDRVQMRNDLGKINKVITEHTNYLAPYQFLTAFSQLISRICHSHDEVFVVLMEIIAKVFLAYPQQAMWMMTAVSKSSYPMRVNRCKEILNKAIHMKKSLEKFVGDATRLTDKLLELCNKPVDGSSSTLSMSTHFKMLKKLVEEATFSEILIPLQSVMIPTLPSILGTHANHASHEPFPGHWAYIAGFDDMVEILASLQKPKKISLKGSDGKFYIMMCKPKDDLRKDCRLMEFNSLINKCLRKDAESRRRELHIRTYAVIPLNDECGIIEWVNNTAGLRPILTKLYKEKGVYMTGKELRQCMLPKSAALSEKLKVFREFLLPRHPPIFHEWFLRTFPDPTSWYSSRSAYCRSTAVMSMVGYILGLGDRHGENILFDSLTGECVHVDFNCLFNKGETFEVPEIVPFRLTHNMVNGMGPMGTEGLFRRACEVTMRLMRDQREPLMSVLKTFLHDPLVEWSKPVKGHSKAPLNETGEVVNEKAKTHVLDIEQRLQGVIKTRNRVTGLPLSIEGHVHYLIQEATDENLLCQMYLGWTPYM
Chain of ATR (Q8WXE1 whole entry partner): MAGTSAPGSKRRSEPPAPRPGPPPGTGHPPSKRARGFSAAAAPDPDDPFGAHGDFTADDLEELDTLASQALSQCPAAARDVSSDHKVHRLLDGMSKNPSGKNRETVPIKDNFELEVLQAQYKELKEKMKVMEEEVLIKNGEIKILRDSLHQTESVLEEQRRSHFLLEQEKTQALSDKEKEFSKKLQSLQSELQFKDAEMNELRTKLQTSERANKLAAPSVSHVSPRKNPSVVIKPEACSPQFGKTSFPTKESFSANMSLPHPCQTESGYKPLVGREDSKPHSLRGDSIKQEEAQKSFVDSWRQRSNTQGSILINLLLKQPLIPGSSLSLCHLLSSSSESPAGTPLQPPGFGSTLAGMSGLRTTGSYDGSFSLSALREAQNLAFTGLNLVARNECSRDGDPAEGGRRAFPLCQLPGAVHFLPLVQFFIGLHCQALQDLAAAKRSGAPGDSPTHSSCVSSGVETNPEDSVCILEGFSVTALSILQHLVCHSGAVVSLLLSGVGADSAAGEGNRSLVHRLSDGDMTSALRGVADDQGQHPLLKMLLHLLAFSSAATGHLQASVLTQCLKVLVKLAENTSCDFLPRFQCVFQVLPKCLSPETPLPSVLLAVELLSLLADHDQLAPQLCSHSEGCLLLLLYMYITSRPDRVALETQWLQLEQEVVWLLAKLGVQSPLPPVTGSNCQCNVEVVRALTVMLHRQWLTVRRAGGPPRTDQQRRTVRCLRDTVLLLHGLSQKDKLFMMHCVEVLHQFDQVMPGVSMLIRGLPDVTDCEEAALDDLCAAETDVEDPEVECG

Take `O=c1cc(N2CCOCC2)oc2c(-c3ccccc3)cccc12` [LY294002]: the values for the IC50 in series [1] and in series [2] were above 100 µM and 100 µM, respectively.

Take `O=c1cc(-c2cccc3c2Sc2ccccc2S3)oc(N2CCOCC2)c1` [KU55933]: the “Concentration needed to induce in vitro chemo- and radio-sensitisation” value in series [3] is 10 µM. Further, the IC50 (as a rule, the concentration at which inhibition is half-maximal) was 1.7 µM in series [4], above 10 µM in series [2] and above 10 µM in series [7]. Also, the “Inhibition of ATM activity” value in series [5] is “substantially inhibited ATM activity”. In addition, in series [6] (10 mg/kg i.p., SW620 xenograft, below limit of detection), the Tumour concentration was below 0.5 µM. For the same molecule, the Plasma concentration result in series [6] (single dose 10 mg/kg i.p., SW620-bearing nude mice) is “over 1 μM”.
